PMI act hi M6P: PMI (human) activation, high substrate; 190,000 compounds, 0.34% hits; activation factor at 20 µM; coupled PMI enzyme assay, resazurin fluorescence, 20 min; stronger effect = higher value; 1 = untreated enzyme, 0 = substrate-free blank; P34949;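 active = activation factor of 2 or more at 20 µM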
Target sequence (P34949 whole entry, looked up): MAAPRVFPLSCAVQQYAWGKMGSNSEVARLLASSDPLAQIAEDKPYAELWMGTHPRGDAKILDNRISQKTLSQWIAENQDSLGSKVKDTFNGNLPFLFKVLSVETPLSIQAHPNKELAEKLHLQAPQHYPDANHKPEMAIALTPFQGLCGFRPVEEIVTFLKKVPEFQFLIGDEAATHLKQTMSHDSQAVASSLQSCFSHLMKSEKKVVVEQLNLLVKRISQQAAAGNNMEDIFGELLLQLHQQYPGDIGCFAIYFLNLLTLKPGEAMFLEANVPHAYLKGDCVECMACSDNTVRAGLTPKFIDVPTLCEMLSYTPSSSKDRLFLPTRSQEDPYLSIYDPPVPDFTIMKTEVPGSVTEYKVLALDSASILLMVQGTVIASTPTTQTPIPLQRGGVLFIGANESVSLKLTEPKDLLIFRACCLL
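Test system – human PMI in coupled enzyme assay · Timing – 20 min incubation at room temperature · Detection – Diaphorase-driven resazurin-to-resorufin fluorescence, excitation 544, emission 590 nm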
PTEN del growth: suppresses growth of cells with PTEN deletion. HCT116 PTEN-null viability, CellTiter-Glo, 60 h; stronger effect = lower value. viability, % at 10 µM. 140,000 compounds, 1.2% hits;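 active = viability at or below a set limit, 4 SD under the median of all tested compounds, cut at about 3.7% in these data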;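 note: PTEN knockout HCT116 line with beta catenin targeted HCT116 as companion control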
PMI activator: phosphomannose isomerase (human) activation; P34949; purified human PMI, coupled resazurin fluorescence, 20 min; stronger effect = higher value; 1 = vehicle control, 0 substrate-free wells; activation factor at 20 µM; 190,000 compounds, 0.005% hits;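 active = activation factor of 2 or more at 20 µM, relative to plate controls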
Lmaj promast: reduces viability of Leishmania major promastigotes; resazurin fluorescence viability; 200,000 compounds, 9% hits; inhibition, % at 10 µM; in the data active = inhibition above about 50%;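 note: promastigotes grown with compound for 44 hours at 28 °C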
bCat KO growth: beta-catenin-lacking colon tumor cell growth suppression; HCT116 beta-catenin knockout viability, CellTiter-Glo, 60 h; stronger effect = lower value; viability, % at 10 µM; 140,000 compounds, 1.5% hits; AID 818;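 active = viability at or under a set limit, the compound median less 4 SD, cut at about 6% in these data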
Of the large screens only hits and unclear results are named; the others gave an inactive call. Shown are actives, neighbours in structure and some others; about 9.6% of the full set was active somewhere.

COc1ccc(CC(=O)OCC(=O)NCCc2ccccc2)cc1OC	none
N#Cc1nc(-c2ccco2)oc1NCc1cccnc1	none
COC(=O)Cc1c(C(=O)OC)nnn1-c1cccc(C(F)(F)F)c1	none (no result: PTEN del growth, bCat KO growth)
CCN(CC)S(=O)(=O)c1ccc(Cc2ncc(C(F)(F)F)cc2Cl)s1	none
Cc1cccc(C)c1NC(=O)c1ccc([N+](=O)[O-])s1	Lmaj promast 99
CCOC(=O)c1c(NC(=O)COc2cccc3c2CCN(CC)C3=O)sc2c1CCC2	Lmaj promast 59
CCn1c(SCC(=O)Nc2cccc(C)n2)nc2c1c(=O)n(C)c(=O)n2C	none (no result: PTEN del growth, bCat KO growth)
CCN(CC)S(=O)(=O)c1cccc(C(=O)N/N=C(\C)c2ccc(O)cc2O)c1	Lmaj promast 68 (no result: PTEN del growth, bCat KO growth)
O=C(CN1CCN(c2ccc(O)cc2)CC1)NC(c1ccccc1)c1ccccc1	Lmaj promast 84.3
CCC(CO)[n+]1c(C)cc(/C=C2\Sc3ccccc3N2Cc2ccccc2)cc1C (stereo not given)	PTEN del growth 1.6, Lmaj promast 100, bCat KO growth 1.4
COc1ccc(C(=O)Nc2nc3ccccc3[nH]2)cc1S(=O)(=O)N1CCCC1	Lmaj promast 59.4
O=C(CCNS(=O)(=O)c1ccc(Br)s1)NC1CCCC1	none
CC(NC(=O)CN1CCc2ccccc21)c1ccccc1 (stereo not given)	none
COc1ccc(N(CC(=O)N/N=C/c2cc(Br)c(C)o2)S(=O)(=O)c2ccc(NC(C)=O)cc2)cc1	none (no result: PMI act hi M6P, PTEN del growth, PMI activator, bCat KO growth)
O=C(CCSc1ccccc1)NC(=O)COC(=O)c1ccc(OC(F)F)cc1	none
CC(NC(=S)Nc1c(Br)cccc1OC(F)F)C(C)(C)C (stereo not given)	Lmaj promast 60
O=C(CNC(=O)c1ccccc1Br)N/N=C/c1cc(Br)ccc1O	Lmaj promast 58.1 (no result: PTEN del growth, bCat KO growth)
CNC(=O)COc1ccc(C=O)cc1OC	Lmaj promast 60
CC(=O)Nc1ccc(OCC(O)CN2C(C)(C)CC(O)CC2(C)C)cc1 (stereo not given)	none
Fc1cccc(Nc2nc(Cl)nc(Cl)n2)c1	PMI act hi M6P 2.2 (no result: PTEN del growth, bCat KO growth)
COc1cnc(-c2ccccn2)nc1Oc1ccc(Cl)cc1	Lmaj promast 71.2
COc1ccc(CC(=O)NNC(=O)CSc2ccc(C)cc2)cc1	none (no result: PTEN del growth, bCat KO growth)
COc1ccc(N(C)C(=O)c2cc3c(Cl)nc4ccccc4c3s2)cc1	none
[O-]/C(=C(\C(=S)Nc1ccc(SC(F)F)cc1)[n+]1ccccc1)c1ccc(Cl)cc1Cl	Lmaj promast 84 (no result: PTEN del growth, bCat KO growth)
CCC(C)N1CCNCC1 (stereo not given)	none (no result: PTEN del growth, bCat KO growth)
O=C(CN1CCN(S(=O)(=O)c2ccc(Br)cc2)CC1)N/N=C/c1ccco1	none
c1ccc(Cn2c(-c3ccco3)nc3nc4ccccc4nc32)cc1	none
CCCCCC(=O)NNC(=O)c1ccc(F)cc1	none
CCOC(=O)N1CCC(N2C(=O)c3ccccc3C2Nc2cc(Cl)c(OC)cc2OC)CC1 (stereo not given)	Lmaj promast 97.3
C=CCN(CC=C)C(=S)NC(=O)c1ccc(OC)cc1	none (no result: PTEN del growth, bCat KO growth)
CC1CN(CCCCN2C(=O)c3ccccc3C2=O)CC(C)O1 (stereo not given)	none (no result: PTEN del growth, bCat KO growth)
Cc1cccc2cc(CN(CCN(C)C)C(=S)Nc3ccccc3)c(=O)[nH]c12	Lmaj promast 79
CCOC(=O)C1(CCOc2ccccc2)CCN(Cc2cccc(-n3cccn3)c2)CC1	Lmaj promast 93 (no result: PTEN del growth, bCat KO growth)
O=C1c2ccccc2OCOc2ccccc21	none
CC(=O)Oc1cc2c(C(=O)NCCCN3CCOCC3)c(C)oc2c2ccccc12	PTEN del growth 1.4, Lmaj promast 52, bCat KO growth 0.9
Cc1csc(SCC(=O)c2cc(C)n(Cc3cccs3)c2C)n1	Lmaj promast 56
CNC(=S)NCCN1CCOCC1	Lmaj promast 51
Cc1ccc(C(=O)NCc2ccccn2)cc1Cl	none (no result: PTEN del growth, bCat KO growth)
COc1ccc(C2C(C#N)=C(N)Oc3n[nH]c(C)c32)cc1CSc1ccccn1 (stereo not given)	Lmaj promast 98
O=c1cc(O)sc2ccccc12	none
Cc1cc(C)nc(NC(N)=NCCc2c[nH]c3ccccc23)n1	Lmaj promast 78 (no result: PTEN del growth, bCat KO growth)
O=C(CSc1nc2ccccc2[nH]1)c1ccc(Cl)s1	Lmaj promast 80.4
Cn1cc(Cl)c(C(=O)NC(=S)Nc2sc3c(c2C#N)CCCCC3)n1	none
CSc1cnc2c(N)nc(N(C)C)nc2n1	Lmaj promast 58
COc1ccc(C(=O)Nc2ccc(C3CC3(Cl)Cl)cc2)cc1 (stereo not given)	none (no result: PTEN del growth, bCat KO growth)
CSc1ccccc1NC(=O)CN(C)CC(=O)Nc1ccc(Cl)cc1F	none
COc1ccc(Br)cc1C(=O)Nc1ccccc1-c1ccccc1	none
COC(=O)C1=C(NC(=O)c2ccc(C)c(C)c2)CCS1	none
COc1ccc(CCNC(=O)c2ccc(CNS(=O)(=O)c3cc(C)ccc3C)cc2)cc1OC	none
CN1/C(=C\C(=O)COC(=O)c2ccc([N+](=O)[O-])o2)C(C)(C)c2ccccc21	Lmaj promast 81 (no result: PTEN del growth, bCat KO growth)
OC1CCCN(Cc2ccc3ccc4cccc5ccc2c3c45)C1 (stereo not given)	PTEN del growth 2.2, Lmaj promast 78, bCat KO growth 1.3
OC(CNCCC1C=Nc2ccccc21)Cn1c2ccc(Cl)cc2c2cc(Cl)ccc21 (stereo not given)	PTEN del growth 1.5, Lmaj promast 100.4, bCat KO growth 1.2
CCN(CC(=O)Nc1ccc2c(c1)OCCO2)c1nc(-c2cccnc2)nc2ccccc12	Lmaj promast 52.5
COC(=O)c1ccccc1NC(=S)N(Cc1ccc2c(c1)OCO2)Cc1cc2cccc(C)c2[nH]c1=O	Lmaj promast 67
O=C(c1ccccc1)N1CCN(CC2CC=CCC2)CC1 (stereo not given)	Lmaj promast 70
O=C(Nc1nc2ccc(F)cc2s1)c1ccccn1	Lmaj promast 100 (no result: PTEN del growth, bCat KO growth)
O=C1c2nccnc2C(=O)N1c1ccc(C(F)(F)F)cc1	none (no result: PTEN del growth, bCat KO growth)
CCc1cccc(CC)c1NC(=S)NCCc1c(C)[nH]c2ccc(C)cc12	PTEN del growth 2.6, Lmaj promast 53
O=C(N/N=C/c1cc(Cl)ccc1O)c1ccccc1Br	Lmaj promast 98.1 (no result: PTEN del growth, bCat KO growth)
CS(=O)(=O)Nc1ccc(S(=O)(=O)N2CCCC2)cc1	none (no result: PTEN del growth, bCat KO growth)
Nc1ccc(C(=O)N/N=C\C=C\c2ccc([N+](=O)[O-])cc2)cc1	none (no result: PTEN del growth, bCat KO growth)
Cn1ncc2c(NNC(=O)c3ccccc3Cl)ncnc21	none
CCOc1cc(/C=C(\C#N)C(N)=O)ccc1OCc1c(C)no[n+]1[O-]	none (no result: PTEN del growth, bCat KO growth)
CCCCC(=O)OCC(=O)c1cc(C)n(-c2c(C)n(C)n(-c3ccccc3)c2=O)c1C	none (no result: PTEN del growth, bCat KO growth)
OCCC1CN(Cc2cc3c(cc2Cl)OCO3)CCN1C1CCCCC1 (stereo not given)	none (no result: PTEN del growth, bCat KO growth)
CCOC(=O)COc1ccc(/C=C2\NC(=S)N(CC)C2=O)cc1	Lmaj promast 97
CCOc1ccc(NC(=S)N(CCc2c(C)[nH]c3ccc(C)cc23)Cc2cccnc2)cc1	Lmaj promast 99.8

Screens as filed in PubChem BioAssay.
